Reference: ChEMBL document CHEMBL3232996, “Synthesis and biological evaluation of novel (123)I-labeled 4-(4-iodophenyl)butanoyl-L-prolyl-(2S)-pyrrolidines for imaging prolyl oligopeptidase in vivo” (Eur J Med Chem, 2014)

Tests used:
[1] = Fraction unbound in iv dosed C57Bl/6JRccHsd mouse plasma measured at 80 mins; assay type: ADME, organism-based
Summary of the method: (§1)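 Male mice given 3.6 MBq tracer i.v. via lateral tail vein; blocking groups got POP inhibitor i.p. (50 µmol/kg, 10 mL/kg, 1% DMSO in 0.9% NaCl) 10 min before. Heparinized cardiac blood on ice, gamma-counted, spun 5 min at 2000 g; plasma counted, precipitated with 1.5 volumes acetonitrile, respun; cell-bound, protein-bound and free fractions expressed as % of blood activity; n = 3.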

[2] = Drug uptake in iv dosed C57Bl/6JRccHsd mouse blood cells measured at 160 mins; assay type: ADME, organism-based; details: in vivo
Summary of the method: (§2)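 Mice got tracer i.v., some after i.p. KYP-2047 (50 µmol/kg) 10 min before. Cardiac blood was collected at 20, 40, 80 or 160 min and spun 5 min at 2000 g into cells and plasma. Plasma was precipitated with acetonitrile and pellet and supernatant were gamma-counted. Activity in cells, protein-bound and free plasma is given as % of total blood activity, n = 3.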

[3] = Drug uptake in iv dosed C57Bl/6JRccHsd mouse blood cells measured at 160 mins post dose pretreated with 50 umol/kg, ip prolyl oligopeptidase inhibitor KYP-2047 10 mins before compound dosing by SPECT analysis; assay type: ADME, organism-based; details: in vivo; summary of the method: as §2
[4] = Plasma protein binding in iv dosed C57Bl/6JRccHsd mouse measured at 20 mins; assay type: ADME, organism-based; details: read-out: PPB (converted); summary of the method: as §1
[5] = Plasma protein binding in iv dosed C57Bl/6JRccHsd mouse measured at 80 mins; assay type: ADME, organism-based; details: in vivo; summary of the method: as §1
[6] = Plasma protein binding in iv dosed C57Bl/6JRccHsd mouse measured at 160 mins; assay type: ADME, organism-based; details: in vivo; summary of the method: as §1
Plasma = assay: Stability in human plasma at 2.5 MBq/ml up to 120 mins by HPLC analysis; assay type: ADME, cell-free; details: 2 h
[7] = Octanol-phosphate buffer partition coefficient, log P of the compound by shake-flask method; assay type: physicochemical
Summary of the method: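 Tracer (700 kBq, in 1% DMSO/0.9% NaCl) shaken 3 min between n-octanol and 0.02 M phosphate buffer pH 7.4; octanol phase split into four tubes, re-extracted with equal buffer 10 min, centrifuged 5 min at 1000 g; log of octanol/buffer cpm per mL ratio, mean ± SD of four replicates.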

Liver [8] = assay: Biodistribution in C57Bl/6JRccHsd mouse liver at 2.86 +/- 1.26 MBq, iv measured at 80 mins by SPECT analysis; assay type: ADME, organism-based; details: in vivo
Summary of the method: (§3)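 Organs excised at 5, 20, 40, 80 or 160 min and radioactivity gamma-counted as %ID/g (brain also as %ID). Blocking groups received KYP-2047 (50 µmol/kg, 10 mL/kg, 1% DMSO in 0.9% NaCl) i.p. 10 min before tracer. Mean ± SD, n = 2–4 per time point. Blocking compared by two-tailed Student's t test.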

Lung [9] = assay: Biodistribution in C57Bl/6JRccHsd mouse lung at 2.86 +/- 1.26 MBq, iv measured at 80 mins by SPECT analysis; assay type: ADME, organism-based; details: in vivo; summary of the method: as §3
Kidney [10] = assay: Biodistribution in C57Bl/6JRccHsd mouse kidney at 2.86 +/- 1.26 MBq, iv measured at 80 mins by SPECT analysis; assay type: ADME, organism-based; details: in vivo; summary of the method: as §3
Mus musculus [11] = assay: Biodistribution in C57Bl/6JRccHsd mouse salivary gland at 2.86 +/- 1.26 MBq, iv measured at 80 mins by SPECT analysis; assay type: ADME, organism-based; details: in vivo; summary of the method: as §3
Mus musculus [12] = assay: Biodistribution in C57Bl/6JRccHsd mouse tongue at 2.86 +/- 1.26 MBq, iv measured at 80 mins by SPECT analysis; assay type: ADME, organism-based; details: in vivo; summary of the method: as §3
Liver [13] = assay: Biodistribution in C57Bl/6JRccHsd mouse liver at 2.86 +/- 1.26 MBq, iv measured at 80 mins post dose pretreated with 50 umol/kg, ip prolyl oligopeptidase inhibitor KYP-2047 10 mins before compound dosing by SPECT analysis; assay type: ADME, organism-based; details: in vivo; summary of the method: as §3
Lung [14] = assay: Biodistribution in C57Bl/6JRccHsd mouse lung at 2.86 +/- 1.26 MBq, iv measured at 80 mins post dose pretreated with 50 umol/kg, ip prolyl oligopeptidase inhibitor KYP-2047 10 mins before compound dosing by SPECT analysis; assay type: ADME, organism-based; details: in vivo; summary of the method: as §3
Kidney [15] = assay: Biodistribution in C57Bl/6JRccHsd mouse kidney at 2.86 +/- 1.26 MBq, iv measured at 80 mins post dose pretreated with 50 umol/kg, ip prolyl oligopeptidase inhibitor KYP-2047 10 mins before compound dosing by SPECT analysis; assay type: ADME, organism-based; details: in vivo; summary of the method: as §3
Spleen = assay: Biodistribution in C57Bl/6JRccHsd mouse spleen at 2.86 +/- 1.26 MBq, iv measured at 80 mins post dose pretreated with 50 umol/kg, ip prolyl oligopeptidase inhibitor KYP-2047 10 mins before compound dosing by SPECT analysis; assay type: ADME, organism-based; details: in vivo; summary of the method: as §3
[16] = Biodistribution in C57Bl/6JRccHsd mouse urine at 2.86 +/- 1.26 MBq, iv measured at 80 mins post dose pretreated with 50 umol/kg, ip prolyl oligopeptidase inhibitor KYP-2047 10 mins before compound dosing by SPECT analysis; assay type: ADME, organism-based; details: in vivo; summary of the method: as §3
Mus musculus [17] = assay: Biodistribution in C57Bl/6JRccHsd mouse salivary gland at 2.86 +/- 1.26 MBq, iv measured at 80 mins post dose pretreated with 50 umol/kg, ip prolyl oligopeptidase inhibitor KYP-2047 10 mins before compound dosing by SPECT analysis; assay type: ADME, organism-based; details: in vivo; summary of the method: as §3
Thyroid gland [18] = assay: Biodistribution in C57Bl/6JRccHsd mouse thyroid at 2.86 +/- 1.26 MBq, iv measured at 5 mins by SPECT analysis; assay type: ADME, organism-based; details: in vivo; summary of the method: as §3
Thyroid gland [19] = assay: Biodistribution in C57Bl/6JRccHsd mouse thyroid at 2.86 +/- 1.26 MBq, iv measured at 160 mins by SPECT analysis; assay type: ADME, organism-based; details: in vivo; summary of the method: as §3
Brain = assay: Biodistribution in C57Bl/6JRccHsd mouse brain at 2.86 +/- 1.26 MBq, iv measured at 5 mins by SPECT analysis; assay type: ADME, organism-based; details: in vivo; summary of the method: as §3
Mus musculus [20] = assay: Drug metabolism in C57Bl/6JRccHsd mouse plasma assessed as retention time of radioactive metabolite at 3.6 MBq, iv measured at 20 mins by HPLC analysis; assay type: ADME, organism-based
Summary of the method: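 Male mice received 3.6 MBq tracer via tail vein. Cardiac blood was taken on heparin and centrifuged. Plasma was deproteinized with acetonitrile (1.5× plasma volume) and the supernatant run on reverse-phase C18 gradient HPLC. Fractions of 0.65 min were gamma-counted. Metabolite retention time was read from the 20 min sample.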

Blood [21] = assay: Biodistribution in C57Bl/6JRccHsd mouse blood at 2.86 +/- 1.26 MBq, iv measured at 20 mins post dose pretreated with 50 umol/kg, ip prolyl oligopeptidase inhibitor KYP-2047 10 mins before compound dosing by SPECT analysis; assay type: ADME, organism-based; details: in vivo; summary of the method: as §3
Blood [22] = assay: Biodistribution in C57Bl/6JRccHsd mouse blood at 2.86 +/- 1.26 MBq, iv measured at 40 mins by SPECT analysis; assay type: ADME, organism-based; details: in vivo; summary of the method: as §3
Blood [23] = assay: Biodistribution in C57Bl/6JRccHsd mouse blood at 2.86 +/- 1.26 MBq, iv measured at 40 mins post dose pretreated with 50 umol/kg, ip prolyl oligopeptidase inhibitor KYP-2047 10 mins before compound dosing by SPECT analysis; assay type: ADME, organism-based; details: in vivo; summary of the method: as §3
Blood [24] = assay: Biodistribution in C57Bl/6JRccHsd mouse blood at 2.86 +/- 1.26 MBq, iv measured at 160 mins by SPECT analysis; assay type: ADME, organism-based; details: in vivo; summary of the method: as §3

- fraction unbound at 80 min [1]: 0.15
- Drug uptake [2]: 73%
- Drug uptake [3]: 42%
- fraction unbound at 20 min [4]: 0.98
- PPB [5]: 1%
- PPB [6]: 1%
- Stability (Plasma): Stable
- logP [7]: 2.37
- Drug uptake (Liver [8]): 20.1 % ID/g
- Drug uptake (Lung [9]): 14.67 % ID/g
- Drug uptake (Kidney [10]): 10.02 % ID/g
- Drug uptake (Mus musculus [11]): 7.77 % ID/g
- Drug uptake (Mus musculus [12]): 4.43 % ID/g
- Drug uptake (Liver [13]): 5.05 % ID/g
- Drug uptake (Lung [14]): 1.54 % ID/g
- Drug uptake (Kidney [15]): 4.73 % ID/g
- Drug uptake (Spleen): 0.92 % ID/g
- Drug uptake [16]: 45.24 % ID/g
- Drug uptake (Mus musculus [17]): 1.52 % ID/g
- Drug uptake (Thyroid gland [18]): 52 % ID/g
- Drug uptake (Thyroid gland [19]): 9.4 % ID/g
- Drug uptake (Brain): 0.43 %ID
- Retention_time (Mus musculus [20]): 4 min
- Drug uptake (Blood [21]): 10.9 % ID/g
- Drug uptake (Blood [22]): 7.6 % ID/g
- Drug uptake (Blood [23]): 4 % ID/g
- Drug uptake (Blood [24]): 2.1 % ID/g
SMILES: N#C[C@@H]1CCCN1C(=O)[C@@H]1CCCN1C(=O)CCCc1ccc([123I])cc1
